High-throughput results (PubChem)
Rows were chosen to be rich in hits. Some 2% of all compounds tested hit in one or more screens of this group.
ARNT TACC3 PPI: disrupts binding between human ARNT and TACC3. Q9Y6A5. AlphaScreen His-ARNT PAS-B/GST-TACC3 binding, luminescence; TACC3 fragment carries E629A point mutation. inhibition, % at 9.99 µM. 390,000 tested, 0.66% active. AID 623870;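 active = mean inhibition of replicates at least 50% and at least half of replicates each reaching 50%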;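 also: 0% = complete ARNT plus TACC3 wells and 100% = ARNT alone without TACC3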
T cruzi repl: T. cruzi replication inhibition; T. cruzi beta-gal in NIH3T3, luminescence, 90 h; inhibition, % (test concentration not listed); 300,000 tested, 1.4% active;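 active = mean inhibition across valid replicates above about 55%, limit read from the data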;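 also: signal also drops with host cell toxicity which is not excluded here; 0% = plate median of DMSO wells and 100% = zero luminescence signal; higher percent means less beta-gal luminescence so fewer parasites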
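Material: NIH/3T3 host cells with β-galactosidase reporter T. cruzi; Input: 5,000 host fibroblasts per well; Medium: DMEM, 2% fetal bovine serum; Compound: 50 nL DMSO compound solution per well; Schedule: 3 h host attachment, then at least 90 h co-culture; Detection: luminescent β-galactosidase signal after 60 min lysis.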
HIF activator: HIF pathway transcriptional activation; U2OS HRE-luciferase reporter, luminescence; normalized: DMSO 0%, desferrioxamine 100%; activation, % at 7.5 µM (by protocol); 300,000 tested, 0.32% active; AID 1910;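 active = mean activation of at least 10% of the iron chelator positive control signal, with at least half of replicates also reaching 10%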
AI-2 QS modul: Vibrio harveyi AI-2 quorum sensing modulation. activity change, % at 7.5 µM. Vibrio harveyi JMH597 AI-2 luminescence/OD600 ratio, 9 h; active compounds read low; strain lacks LuxN and CqsS sensors; 0 = neutral-control median. 300,000 tested, 0.4% active; in the data active = activity change below about -75%, passing the limit was not always enough;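 also: luminescence divided by OD600 gain over 9 h not by final OD600 alone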
Active calls of the source: *; . = not tested or not shown.

SMILES | ARNT TACC3 PPI | T cruzi repl | HIF activator | AI-2 QS modul
CC(C)NC(=O)N(C)C[C@H]1OCCCC[C@@H](C)Oc2ccc(NC(=O)CCC(F)(F)F)cc2C(=O)N([C@@H](C)CO)C[C@@H]1C | -3 | . | . | .
CCOc1ccc(C(=O)C[n+]2cccc3cc(C)ccc32)cc1 | 6 | 68* | 0 | 10
COc1ccc(C(=O)Nc2ccc3c(c2)nc(CCNC(C)=O)n3C)cc1 | 16 | -9 | 2 | 15
CCOC(=O)c1c(NC(=O)CN2C(=O)NC3(CCCCC3C)C2=O)sc(C)c1CC (stereo not given) | -4 | 66* | 0 | -6
COc1ccccc1NS(=O)(=O)c1cccc(NC(=O)Nc2ccc(Cl)cc2)c1 | 5 | 67* | 0 | 26
Oc1c(N=NC(=S)Nc2ccccc2F)c2ccccc2n1Cc1ccccc1Cl | 2 | 68* | -1 | 25
Cc1ccc2[nH]c(=O)c(C3C(C#N)=C(N)Oc4c3ccc3cccnc43)cc2c1 (stereo not given) | 50* | -9 | 2 | -16
CCCCN(C)CCCNC(=O)c1ccc2c(c1)N(CC)C(=O)c1ccccc1S2=O (stereo not given) | 0 | 61* | 0 | 11
COc1cccc(-c2nn(-c3ccccc3)cc2CN(C)C(C)c2ccncn2)c1 (stereo not given) | 0 | 12 | 1 | -2
Nc1nonc1C(=O)NCCN=Cc1cc(Cc2ccccc2)cc(Br)c1O | -2 | -28 | 1 | -149*
O=C(NCCCn1ccnc1)c1cc(Cl)cc(Cl)c1 | -5 | 13 | 0 | 3
C[C@@H]1CN([C@H](C)CO)S(=O)(=O)c2ccc(-c3ccccc3F)cc2O[C@H]1CN(C)C(=O)C1CC1 | -5 | . | . | .
NC1=C(Br)C(=O)c2ncccc2C1=O | 64* | . | . | .
C[C@@H](NC(=O)C[C@@H]1CC[C@@H](NC(=O)C2CCC2)[C@@H](CO)O1)c1ccccc1 | 11 | . | . | .
O=C(O)c1cc(Br)ccn1 | -15 | -4 | 0 | 22
O=C(NCc1cccs1)C1CC(=O)N(C2CCCC2)C1 (stereo not given) | -7 | 0 | 214* | 23
C[C@H](CO)N1C[C@H](C)[C@H](CN(C)CC2CCCCC2)Oc2c(NS(=O)(=O)c3ccccc3)cccc2C1=O | 17 | . | . | .
Cc1cccc(NC(=O)Nc2ccncc2)c1 | -1 | 65* | 0 | 5
O=C(NCC1CCCN(Cc2nccs2)C1)c1cccc2ccccc12 (stereo not given) | -9 | 5 | 0 | 24
CC(=O)Cn1c(=O)c2c(nc3n2CCCN3Cc2ccccc2)n(C)c1=O | -5 | -16 | 35* | 9
Nc1c(C(=O)OCC(=O)Nc2cccc([N+](=O)[O-])c2)[nH]c(=O)[nH]c1=O | 16* | . | . | .
CN1CCc2nc(SCC(=O)Nc3cccc(F)c3)c(C#N)c(-c3cccs3)c2C1 | 11 | 55* | 0 | 17
O=C(Nc1nnc(-c2ccccc2)o1)C1CCCN1S(=O)(=O)c1cccs1 (stereo not given) | 45* | -7 | 0 | 6
COc1cc(NC(=S)N2CCN(CCO)CC2)c(OC)cc1Cl | . | -6 | 0 | 16
Cc1ccc(S(=O)(=O)N(C)C[C@H]2Oc3c(NC(=O)C4CC4)cccc3C(=O)N([C@H](C)CO)C[C@@H]2C)cc1 | -2 | . | . | .
SMILES | ARNT TACC3 PPI | T cruzi repl | HIF activator | AI-2 QS modul
S=c1[nH]nc(-c2ccco2)n1/N=C/c1cccs1 | -6 | -1 | 58* | 25
CN(C)CCCSc1nc2ccccc2s1 | . | 71* | 1 | 15
Cc1ccccc1N1CCN(C(=O)c2ccc(Oc3ccc(C(F)(F)F)cn3)cc2)CC1 | -12 | 58* | 0 | 14
COc1cc(CNC2CCCC2)cc(Cl)c1OCc1ccccc1Cl | 4 | 77* | 0 | 43
CC(C)NC(=O)Nc1ccc2c(c1)C(=O)N([C@@H](C)CO)C[C@@H](C)[C@@H](CN(C)S(=O)(=O)c1ccc(Cl)cc1)OCCCC[C@@H](C)O2 | 1 | . | . | .
CCNCc1cc(Cl)c(OCc2ccccc2)c(OCC)c1 | -4 | 5 | -1 | 0
Cc1cc(NC(=O)COC(=O)c2c(C)noc2C)ccc1Br | -5 | 10 | -1 | -91*
COc1ccccc1NC(=S)NNC(=O)c1nn(C)c(C)c1Cl | 36 | 4 | 1 | 15
CCOc1ccc(N/C=C\C(=O)c2ccc3c(c2)OCO3)cc1 | -2 | -1 | 1 | 4
O=C(Sc1cccc2cccnc12)c1ccccc1Br | 75* | -1 | 8 | 7
